This assay in a line: Binding affinity to Mycobacterium tuberculosis FabB C171Q mutant expressed in Mycobacterium smegmatis MC2 155 by intrinsic tryptophan fluorescence quenching-based fluorimetric method. In short, it runs like this:
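Kd by quenching of intrinsic tryptophan fluorescence (excitation 280 nm, emission 337 nm). Inhibitor stocks in DMSO or buffer were titrated into 1 μM His-tag-purified enzyme in 50 mM Tris-HCl, 150 mM NaCl, 1 mM DTT, pH 8.5. mtFabB was expressed in M. smegmatis MC²155; saFabF was expressed in E. coli BL21(DE3) pLysS.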
As for `C=C/C(C)=C/[C@@]1(C)SC(=O)C=C1OCC(=O)NCCN=[N+]=[N-]`, the Ki (as a rule, a measure of affinity in units of concentration, obtained from inhibition or displacement) is greater than 200 µM.

Regarding `C=C/C(C)=C/[C@@]1(C)SC(=O)C=C1OCC(=O)NCCNC(=O)OC(C)(C)C`, the Ki is greater than 200 µM.

For the molecule `C=C/C(C)=C/[C@@]1(C)SC(=O)C(C)=C1O` [THIOLACTOMYCIN], the affinity, expressed as Ki, was 175 µM.

These data come from ChEMBL document CHEMBL4425098, “Thiolactomycin-Based Inhibitors of Bacterial β-Ketoacyl-ACP Synthases with in Vivo Activity” (J Med Chem, 2016).
